Rows were chosen to be rich in hits. Some 2.3% of all compounds tested hit in one or more screens of this group.
TPT1 inh: Candida albicans TPT1 enzyme inhibitors, primary screen, biochemical, fluorescence polarization; tRNA 2'-phosphotransferase TPT1 (Candida albicans SC5314); recombinant caTPT1, FP RNA substrate dephosphorylation; inhibition, % at 5 µM; hit rate 0.81% among 300,000; AID 1962, 2009;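 active = inhibition above the mean of all tested compounds plus 3 SD, set per screening campaign, cut at about 24% in these data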
Rpn11 block: Rpn11 (PSMD14) deubiquitinase inhibitors, primary screen, biochemical, fluorescence polarization, uHTS. AID 588493, 2011. hit rate 0.59% among 360,000. calls only at 20 µM. human 26S proteasome, Ub4-pepOG fluorescence polarization; 20S core pre-blocked with epoxomicin. 26S proteasome non-ATPase regulatory subunit 14 (Homo sapiens), O00487;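 active = inhibition at 20 µM, scaled to each plate's controls, above about 33%, limit read from the data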
CRFBP-R2 block: antagonists of CRF-BP/CRF-R2 complex, primary screen, cell-based, HEK293, calcium dye fluorescence, uHTS. inhibition, % at 11.8 µM. AID 588475, 2011. CRF-induced calcium fluorescence. hit rate 0.59% among 350,000;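 active = inhibition of the ligand-induced calcium signal above about 50% at the single tested concentration, limit read from the data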
CRFBP-R2 agonist: agonists of CRF-BP/CRF-R2 complex, primary screen, cell-based, HEK293, calcium dye fluorescence, uHTS. activation, % at 13.2 µM. hit rate 0.46% among 350,000. AID 588473, 2011. CRF-binding protein / CRF receptor 2 complex (human). calcium dye fluorescence (FLIPR); percent of saturating CRF peptide response;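 active = activation of at least 50%, plus an integration ratio under a set limit after plate pattern correction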
HNF4A DNA FP: change in binding of human HNF4A to DNA, primary screen, biochemical, fluorescence polarization, FITC-DNA; Hepatocyte nuclear factor 4-alpha (Homo sapiens), P41235; AID 1224865, 2016; activity change, % at 10 µM; 1 h; hit rate 0.3% among 360,000; in the data active = activity change above about 30%, passing the limit was not always enough
CSN inh: inhibitors of CSN-mediated cullin deneddylation, primary screen, biochemical, fluorescence polarization, uHTS; COP9 signalosome complex subunit 5 (Homo sapiens), Q92905; Purified CSN, SCF-Nedd8-OG deneddylation; inhibition, % at 12.5 µM; hit rate 0.38% among 360,000;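 active = pattern-corrected inhibition above about 35%, with an unprinted fluorescence ratio check between 0.5 and 1.5, limit read from the data, passing the limit was not always enough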
Target sequence (Q92905 whole entry, looked up, one chain of several): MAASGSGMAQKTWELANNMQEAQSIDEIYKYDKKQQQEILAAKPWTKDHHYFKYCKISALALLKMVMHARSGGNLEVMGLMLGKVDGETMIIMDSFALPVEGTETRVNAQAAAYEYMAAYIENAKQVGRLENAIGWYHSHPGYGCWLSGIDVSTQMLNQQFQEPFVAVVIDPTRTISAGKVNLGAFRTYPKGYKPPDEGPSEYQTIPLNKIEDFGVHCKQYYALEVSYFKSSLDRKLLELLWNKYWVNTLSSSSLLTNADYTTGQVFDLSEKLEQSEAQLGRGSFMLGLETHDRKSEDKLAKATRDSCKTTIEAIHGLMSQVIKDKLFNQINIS
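Material: purified human Csn5 enzyme expressed in HEK293T cells / Medium: Tris buffer pH 7.5, NaCl, DTT, Tween-20, trehalose, ovalbumin / Compound dosing: 12.5 µM single point / Schedule: 90 min incubation of compound, enzyme and substrate at room temperature / Signal: fluorescence polarization of the substrate / Control set: no-enzyme wells high, enzyme-with-substrate wells low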
TPT1 inh confirm: Candida albicans TPT1 inhibitors, confirmation, biochemical, fluorescence polarization, triplicate; shares compounds with TPT1 inh; recombinant caTPT1, RNase T1 coupled; inhibition, % at 5 µM; hit rate 74% among 2,400;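 active = inhibition above the primary screen limit, the mean inhibition of all tested compounds plus 3 SD, cut at about 25% in these data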
RNase T1 counter: RNase T1 inhibitors, counter-screen for TPT1 inhibitor project, biochemical, fluorescence polarization | inhibition, % at 5 µM | RNase T1 cleavage, 1536-well | shares compounds with TPT1 inh | hit rate 83% among 2,400;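 active = inhibition above the solvent-only control well mean plus 3 SD, limit set per screening run, cut at about 23% in these data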;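 also: inhibitors block cleavage so intact labeled substrate keeps polarization high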
Target sequence (P00651 whole entry, looked up): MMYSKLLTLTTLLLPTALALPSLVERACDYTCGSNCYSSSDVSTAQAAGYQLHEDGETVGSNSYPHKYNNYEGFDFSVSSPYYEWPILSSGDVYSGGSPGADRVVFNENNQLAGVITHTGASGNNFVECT
Rpn11 confirm: Rpn11 (PSMD14) deubiquitinase inhibitors, confirmation, biochemical, fluorescence polarization, single concentration; inhibition, % at 20 µM; purified human 26S proteasome, Ub4-pepOG fluorescence polarization; proteasome pretreated with epoxomicin; shares compounds with Rpn11 block; hit rate 29% among 1,900
MMP-2 counter: MMP-2 enzyme inhibition, confirmation, counter-screen for RPN11 inhibitor project, biochemical, fluorescence, single concentration. hit rate 4% among 1,900. shares compounds with Rpn11 block. recombinant MMP-2, FRET peptide cleavage fluorescence. inhibition, % at 20 µM;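 also: human MMP-2 activated beforehand with APMA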
Thrombin FP: bovine thrombin protease inhibition, confirmation, counter-screen for Rpn11 inhibitor project, biochemical, fluorescence polarization, single concentration | shares compounds with Rpn11 block | bovine thrombin cleavage of Ub4-pepOG | inhibition, % at 20 µM | hit rate 13% among 1,900;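 active = mean inhibition at least 40% at 20 µM, or signal 3 deviations below plate average, so some actives read negative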
HNF4a DNA conf: change in HNF4A binding to DNA, retest, confirmation, biochemical, fluorescence polarization, FITC-DNA; shares compounds with HNF4A DNA FP; 1 h; activity change, % at 12.5 µM; hit rate 99% among 210; AID 1224897, 2016; call rule not given here
Of the large screens only hits and unclear results are named; the others gave an inactive call (follow-up assays come after a bar, where shown). Rule as the data show it, unless noted: active = inhibition above about 40%; inactive = the rest.

Cn1cccc1/C=C1\SC(=S)N(NC(=O)c2cccc(Cl)c2)C1=O	TPT1 inh 86.0, HNF4A DNA FP 61.2, CSN inh 35.7 (not shown: Rpn11 block) | TPT1 inh confirm 97.6 | RNase T1 counter 110.5 | HNF4a DNA conf 97.1
COc1cccc(N2[C@@H](CC(C)=O)c3cc(C(F)(F)F)ccc3S2(=O)=O)c1	none
COC(=O)c1ccc2c(c1)C(=O)/C(=C/c1ccc(C)cc1)O2	none
CN(C)c1nc(NCc2ccccc2)nc(SCC(=O)Nc2ccccc2)n1	none
CCCn1nnc(NC(=O)c2cc3ccccc3o2)n1	none
COc1ccc(/C=C2\CCC(C3CCCC3)C2=O)cc1 (stereo unspecified)	none
CCCN(C)C1CN(Cc2cn(CCCOC)nn2)S(=O)(=O)C1 (stereo unspecified)	none (no result: TPT1 inh, Rpn11 block, CRFBP-R2 block, CRFBP-R2 agonist)
Cc1nn(CCC(=O)O)c2nc(-c3cccnc3)cc(C(F)(F)F)c12	none
COc1cc(/C=C2\N=C3CCCCCN3C2=O)ccc1O	TPT1 inh 50.2, Rpn11 block active, HNF4A DNA FP 46.9, CSN inh 56.8 | TPT1 inh confirm 69.0 | RNase T1 counter 72.6 | Rpn11 confirm 88.3 | MMP-2 counter inactive | Thrombin FP 67.0 | HNF4a DNA conf 76.1
O=C(O)c1ccccc1C(=O)c1ccc(Br)s1	none (not shown: Rpn11 block)
COc1ccc(Nc2nc3cc(C)ccc3cc2C#N)c(OC)c1	none
N#Cc1ccc(-c2cccnc2)nc1SCC(=O)c1ccccc1	TPT1 inh 67.2, HNF4A DNA FP 46.2 (not shown: Rpn11 block) | TPT1 inh confirm 66.1 | RNase T1 counter 73.5 | HNF4a DNA conf 48.9
N#CCC(=O)Nc1ccc(C(=O)NCC(c2ccco2)N2CCCCC2)cc1 (stereo unspecified)	TPT1 inh 47.8, HNF4A DNA FP 67.0, CSN inh 42.5 (not shown: Rpn11 block) | TPT1 inh confirm 55.9 | RNase T1 counter 66.5 | HNF4a DNA conf 44.0
Cc1ccc2[nH]c(=O)c(C(c3nnnn3CC3CCCO3)N3CCOCC3)cc2c1 (stereo unspecified)	none
Cc1ccc(/C=C(\NC(=O)c2ccccc2)C(=O)N2CCCCC2)cc1	none
CCOCCCNCC(=O)Nc1ccc(OC(F)(F)F)cc1	none
CC1=Nc2ccccc2/C1=C/c1nc(-c2ccc(C)s2)oc1O	TPT1 inh 165.8, HNF4A DNA FP 54.8 (not shown: Rpn11 block) | TPT1 inh confirm 179.1 | RNase T1 counter 169.6 | HNF4a DNA conf 73.6
CC1Nc2ccc(C(=O)NC3CCCCC3)cc2NC1=O (stereo unspecified)	TPT1 inh 33.7, HNF4A DNA FP 61.0, CSN inh 56.9 (not shown: Rpn11 block) | TPT1 inh confirm 38.5 | RNase T1 counter 48.5 | HNF4a DNA conf 49.1
CN1C(=O)/C(=C\C=C2/CCCN2C)N(C)C1=S	TPT1 inh 60.2, Rpn11 block active, HNF4A DNA FP 61.9 | TPT1 inh confirm 88.4 | RNase T1 counter 102.3 | Rpn11 confirm 74.5 | MMP-2 counter inactive | Thrombin FP 60.3 | HNF4a DNA conf 92.8
C=CCNc1nc(Cl)nc(Nc2ccccc2)n1	none
Nc1nnc(SCc2nc3scc(-c4ccccc4)c3c(=O)[nH]2)s1	TPT1 inh 36.2, Rpn11 block active, HNF4A DNA FP 45.2 | TPT1 inh confirm 40.9 | RNase T1 counter 53.9 | Rpn11 confirm 69.9 | MMP-2 counter inactive | Thrombin FP 60.2 | HNF4a DNA conf 56.5
Cc1sc2nc(CSc3nnnn3-c3ccc(Cl)cc3)[nH]c(=O)c2c1C	TPT1 inh 30.5, HNF4A DNA FP 37.8 (not shown: Rpn11 block) | TPT1 inh confirm 40.0 | RNase T1 counter 49.4 | HNF4a DNA conf 32.5
O=C1COc2ccc(C(=O)COC(=O)c3ccccc3[N+](=O)[O-])cc2N1	none
CN(CCCOc1ccccc1Br)Cc1ccccc1	none
O=C(NC(=S)NCCN1CCOCC1)c1ccccc1	none
COc1ccc(NC(=O)CN(C)C(=O)CSc2nc3ccccc3s2)cc1	TPT1 inh 36.3, HNF4A DNA FP 42.8 (not shown: Rpn11 block) | TPT1 inh confirm 35.5 | RNase T1 counter 45.4 | HNF4a DNA conf 46.3
COc1ccc(CNC(=O)COc2ccc(F)cc2)cc1	none
CN(C)c1ccc(-c2sc(Nc3ccccc3)n[n+]2-c2ccc(F)cc2)cc1	TPT1 inh 35.5, HNF4A DNA FP 69.2 | TPT1 inh confirm 93.2 | RNase T1 counter 97.5 | HNF4a DNA conf 79.7
CC(C)CN(C(=O)CSc1nnc(-c2ccco2)o1)c1c(N)n(Cc2ccccc2)c(=O)[nH]c1=O	none
CN(C(=O)COC(=O)c1ccc([N+](=O)[O-])cc1N)c1ccccc1	TPT1 inh 84.4, HNF4A DNA FP 42.5, CSN inh 42.5 | TPT1 inh confirm 74.7 | RNase T1 counter 82.4 | HNF4a DNA conf 91.9
COC(=O)[C@H]1[C@H]2C[C@@H]3c4[nH]c5cc(OC)ccc5c4CCN3C[C@H]2C[C@@H](OC(=O)c2ccc(N)cc2)[C@@H]1OC	TPT1 inh 62.1, HNF4A DNA FP 42.6 (not shown: Rpn11 block) | TPT1 inh confirm 86.4 | RNase T1 counter 91.4 | HNF4a DNA conf 64.9
